ChEMBL document CHEMBL1125138, “1,3-Dialkyl-3-acyltriazenes, a novel class of antineoplastic alkylating agents” (J Med Chem, 1990)

Legend:
DOD-1 = assay: Evaluated for the inhibitory concentration required to cause growth inhibition of DOD-1 breast cell line using the MTT Cytotoxicity Assay; format: functional, cell-based; conditions: Homo sapiens
Outline: (§1)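 MTT microculture tetrazolium growth assay on human cell lines and normal fibroblasts. Cells seeded at 1000 cells/well, with compound added 24 h after plating. Cultures then incubated a further 6 days at 37 °C before MTT read-out of growth versus untreated cells.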

NCI-H460 = assay: Evaluated for the inhibitory concentration required to cause growth inhibition of H460 cell line of lung using the Microculture Tetrazolium (MTT) Cytotoxicity Assay; format: functional, cell-based; conditions: Homo sapiens; outline: as §1
CCD 19Lu = assay: Evaluated for the inhibitory concentration required to cause growth inhibition of CCD-19Lu fibroblasts cell line using the MTT Cytotoxicity Assay; format: functional, cell-based; conditions: Homo sapiens; outline: as §1
A-427 = assay: Evaluated for the inhibitory concentration required to cause growth inhibition of A427Mer- cell line of lung using the MTT Cytotoxicity Assay; format: functional, cell-based; conditions: Homo sapiens; outline: as §1
[1] = Evaluated in vivo for antineoplastic activity against LX-1 Lung small cell carcinoma tumor xenograft in nude mice after administering intra peritoneally 3 injections at a dose of 200 mg/kg; format: functional, Homo sapiens
Outline: (§2)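 Nude mice bearing tumor xenografts, run through the NCI Developmental Therapeutics Program. Compound given ip as three injections at 4-day intervals for MX-1 mammary, LX-1 lung and LOX melanoma. Activity read out as % T/C.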

NCI/ADR-RES = assay: Evaluated for the inhibitory concentration required to cause growth inhibition of MCF-7ADR breast cell line using the MTT Cytotoxicity Assay; format: functional, cell-based; conditions: Homo sapiens; outline: as §1
NCI-H522 (Homo sapiens) = assay: Evaluated for the inhibitory concentration required to cause growth inhibition of H522 cell line of lung using the Microculture Tetrazolium (MTT) Cytotoxicity Assay
[2] = Evaluated in vivo for antineoplastic activity against LX-1 Lung small cell carcinoma tumor xenograft in nude mice after administering intra peritoneally 3 injections at a dose of 100 mg/kg; format: functional, Homo sapiens; outline: as §2
P388 [3] = assay: Evaluated in vivo for antineoplastic activity against P388 murine leukemia tumor […] after administering intra peritoneal injection at a dose of 200 mg/kg.; format: functional, Mus musculus
Outline: (§3)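 P388 leukemia-bearing mice, run through the NCI Developmental Therapeutics Program. Compound given ip once daily on 5 consecutive days. Activity read out as % T/C.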

[4] = Evaluated in vivo for antineoplastic activity against LOX melanoma amelanotic tumor xenograft in nude mice after administering intra peritoneally 3 injections at a dose of 800 mg/kg; format: functional, Homo sapiens; outline: as §2
Malme-3M = assay: Evaluated for the inhibitory concentration required to cause growth inhibition of MALME-3M melanoma cell line using the MTT Cytotoxicity Assay; format: functional, cell-based; conditions: Homo sapiens; outline: as §1
MX1 [5] = assay: Evaluated in vivo for antineoplastic activity against MX-1 mammary carcinoma tumor xenograft in nude mice after administering intra peritoneally 3 injections at a dose of 400 mg/kg; format: functional, Homo sapiens; outline: as §2
OVCAR-4 = assay: Evaluated for the inhibitory concentration required to cause growth inhibition of OVCAR-4 ovarian cell line using the MTT Cytotoxicity Assay; format: functional, cell-based; conditions: Homo sapiens; outline: as §1
NCI-H23 = assay: Evaluated for the inhibitory concentration required to cause growth inhibition of H23 cell line of lung using the Microculture Tetrazolium (MTT) Cytotoxicity Assay; format: functional, cell-based; conditions: Homo sapiens; outline: as §1
A498 = assay: Evaluated for the inhibitory concentration required to cause growth inhibition of A498Rem- renal cell line using the MTT Cytotoxicity Assay; format: functional, cell-based; conditions: Homo sapiens; outline: as §1
[6] = Evaluated in vivo for antineoplastic activity against LOX melanoma amelanotic tumor xenograft in nude mice after administering intra peritoneally 3 injections at a dose of 400 mg/kg; format: functional, Homo sapiens; outline: as §2
MX1 [7] = assay: Evaluated in vivo for antineoplastic activity against MX-1 mammary carcinoma tumor xenograft in nude mice after administering intra peritoneally 3 injections at a dose of 100 mg/kg; format: functional, Homo sapiens; outline: as §2
A 172 = assay: Evaluated for the inhibitory concentration required to cause growth inhibition of A172Mer- cell line of central nervous system (CNS) using the MTT Cytotoxicity Assay; format: functional, cell-based; conditions: Homo sapiens; outline: as §1
A673 = assay: Evaluated for the inhibitory concentration required to cause growth inhibition of A673Mer+ sarcoma cell line using the MTT Cytotoxicity Assay; format: functional, cell-based; conditions: Homo sapiens; outline: as §1
[8] = system: MAR BEL fibroblasts cell line; assay: Evaluated for the inhibitory concentration required to cause growth inhibition of MAR BEL fibroblasts cell line using the MTT Cytotoxicity Assay; format: functional, cell-based; conditions: Homo sapiens; outline: as §1
P388 [9] = assay: Evaluated in vivo for antineoplastic activity against P388 murine leukemia tumor […] after administering intra peritoneal injection at a dose of 100 mg/kg.; format: functional, Mus musculus; outline: as §3
WiDr = assay: Evaluated for the inhibitory concentration required to cause growth inhibition of WiDR colon cell line using the MTT Cytotoxicity Assay; format: functional, cell-based; conditions: Homo sapiens
Outline: (§4)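 MTT cell-growth assay in human cell lines: cells harvested and seeded at 1000 cells/well in 96-well plates. Compound added after 24 h, then cultures incubated a further 6 days at 37 °C. Growth measured with and without agent.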

OVCAR-3 = assay: Evaluated for the inhibitory concentration required to cause growth inhibition of OVCAR-3 ovarian cell line using the MTT Cytotoxicity Assay; format: functional, cell-based; conditions: Homo sapiens; outline: as §1
MCF7 = assay: Evaluated for the inhibitory concentration required to cause growth inhibition of MCF-7 breast cell line using the MTT Cytotoxicity Assay; format: functional, cell-based; conditions: Homo sapiens; outline: as §1
LOX IMVI = assay: Evaluated for the inhibitory concentration required to cause growth inhibition of LOX melanoma cell line using the MTT Cytotoxicity Assay; format: functional, cell-based; conditions: Homo sapiens; outline: as §1
U-251 = assay: Evaluated for the inhibitory concentration required to cause growth inhibition of U251 cell line of central nervous system (CNS) using the MTT Cytotoxicity Assay; format: functional, cell-based; conditions: Homo sapiens; outline: as §4
MX1 [10] = assay: Evaluated in vivo for antineoplastic activity against MX-1 mammary carcinoma tumor xenograft in nude mice after administering intra peritoneally 3 injections at a dose of 200 mg/kg; format: functional, Homo sapiens; outline: as §2
SK-MEL-5 = assay: Evaluated for the inhibitory concentration required to cause growth inhibition of SK-MEL-5 melanoma cell line using the MTT Cytotoxicity Assay; format: functional, cell-based; conditions: Homo sapiens; outline: as §1
[11] = Evaluated in vivo for antineoplastic activity against LOX melanoma amelanotic tumor xenograft in nude mice after administering intra peritoneally 3 injections at a dose of 100 mg/kg; format: functional, Homo sapiens; outline: as §2
TE-671 = assay: Evaluated for the inhibitory concentration required to cause growth inhibition of TE-671 cell line of central nervous system (CNS)using the MTT Cytotoxicity Assay; format: functional, cell-based; conditions: Homo sapiens; outline: as §1
HOS-TE85 = assay: Evaluated for the inhibitory concentration required to cause growth inhibition of TE85Mer+ sarcoma cell line using the MTT Cytotoxicity Assay; format: functional, cell-based; conditions: Homo sapiens; outline: as §1
[12] = Evaluated in vivo for antineoplastic activity against LOX melanoma amelanotic tumor xenograft in nude mice after administering intra peritoneally 3 injections at a dose of 200 mg/kg; format: functional, Homo sapiens; outline: as §2
A704 = assay: Evaluated for the inhibitory concentration required to cause growth inhibition of A704Rem- renal cell line using the MTT Cytotoxicity Assay; format: functional, cell-based; conditions: Homo sapiens; outline: as §1
NCI-H358 = assay: Evaluated for the inhibitory concentration required to cause growth inhibition of H358M cell line of lung using the Microculture Tetrazolium (MTT) Cytotoxicity Assay; format: functional, cell-based; conditions: Homo sapiens; outline: as §1
A549 = assay: Evaluated for the inhibitory concentration required to cause growth inhibition of A549Rem- cell line of lung using the MTT Cytotoxicity Assay; format: functional, cell-based; conditions: Homo sapiens; outline: as §1
P388 [13] = assay: Evaluated in vivo for antineoplastic activity against P388 murine leukemia tumor […] after administering intra peritoneal injection at a dose of 50 mg/kg.; format: functional, Mus musculus; outline: as §3
NCI-H322M = assay: Evaluated for the inhibitory concentration required to cause growth inhibition of H322M cell line of lung using the Microculture Tetrazolium (MTT) Cytotoxicity Assay; format: functional, cell-based; conditions: Homo sapiens; outline: as §1
RPMI-7951 = assay: Evaluated for the inhibitory concentration required to cause growth inhibition of RPMI7951 melanoma cell line using the MTT Cytotoxicity Assay; format: functional, cell-based; conditions: Homo sapiens; outline: as §1
NCI-H125 = assay: Evaluated for the inhibitory concentration required to cause growth inhibition of H125 cell line of lung using the Microculture Tetrazolium (MTT) Cytotoxicity Assay; format: functional, cell-based; conditions: Homo sapiens; outline: as §1

For CNC(=O)N(C)/N=N\CCCl, the IC50 (DOD-1) was 21 µM, the IC50 (NCI-H460) was 60 µM and the IC50 (CCD 19Lu) was 60 µM. The IC50 (A-427) was 18 µM, the T/C [1] was -66% and the IC50 (NCI/ADR-RES) was 17 µM. The IC50 (NCI-H522 (Homo sapiens)) was 13 µM, the T/C [2] was -19% and the T/C (P388 [3]) was 297%. For the same molecule, the T/C [4] was 309%, the IC50 (Malme-3M) was 28 µM and the T/C (MX1 [5]) was -76%. It also gave an IC50 (OVCAR-4) of 20 µM, an IC50 (NCI-H23) of 18 µM and an IC50 (A498) of 20 µM. For the same molecule, the T/C [6] was 309%, the T/C (MX1 [7]) was 15% and the IC50 (A 172) was 27 µM. For the same molecule, the IC50 (A673) was 35 µM, the IC50 [8] was 47 µM and the T/C (P388 [9]) was 196%. It also gave an IC50 (WiDr) of 14 µM, an IC50 (OVCAR-3) of 20 µM and an IC50 (MCF7) of 14 µM. For the same molecule, the IC50 (LOX IMVI) was 10 µM, the IC50 (U-251) was 30 µM and the T/C (MX1 [10]) was 1%. For the same molecule, the IC50 (SK-MEL-5) was 13 µM, the T/C [11] was 201% and the IC50 (TE-671) was 55 µM. The IC50 (HOS-TE85) was 26 µM, the T/C [12] was 309% and the IC50 (A704) was 35 µM. The IC50 (NCI-H358) was 60 µM, the IC50 (A549) was 26 µM and the T/C (P388 [13]) was 175%. It also gave an IC50 (NCI-H322M) of 37 µM, an IC50 (RPMI-7951) of 18 µM and an IC50 (NCI-H125) of 45 µM.
